Measurements taken from ChEMBL document CHEMBL3352789, “Chemical and computational methods for the characterization of covalent reactive groups for the prospective design of irreversible inhibitors” (J Med Chem, 2014).

How the values were obtained:
[1] = Reactivity of covalent reactive group using GSH reaction assessed as pseudo-first-order reaction at 37 degC by mass spectrometry
Procedure, shortened: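 Automated liquid handler at 37 °C under N2 with degassed solutions. The mix holds 1 mM electrophile, 10 mM GSH and 0.10 mM indoprofen internal standard in 100 mM potassium phosphate pH 7.4:ACN 90:10. Sampling was hourly for 7 h, each sample diluted 10-fold in water. Pseudo-first-order k gives t1/2. Controls had no GSH.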

[2] = Reactivity of covalent reactive group using GSH reaction assessed as pseudo-first-order reaction at 60 degC by mass spectrometry
[3] = Reactivity of covalent reactive group using GSH reaction assessed as pseudo-first-order reaction at 37 degC by nuclear magnetic resonance spectroscopy
Procedure, shortened: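 Electrophile standard at 2 mM and GSH solution at 20 mM, both in 100 mM phosphate pH 7.4 with 10% D2O, combined in an NMR tube. 1D 1H spectra with presaturation were acquired hourly for about 19 h. Pseudo-first-order k came from the natural log of the electrophile resonance area versus time, converted to t1/2.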

[4] = GSH reactivity assessed as reaction half life through transition state modeling at pH 7.4; format: physicochemical; details: glutathione (GSH) reaction mixture

Q: Which results are given for C=C(C)S(=O)(=O)NC?
A: K [1]: < 0.2 ×10⁻³ /min; K [2]: 0.4 ×10⁻³ /min

Q: Which K [2] does the source give for CNC(=O)C(C)Cl (stereo unspecified) here?
A: 0.6 ×10⁻³ /min

Q: With CN1CC=CC1=O as the molecule, how does the K [1] read?
A: 0.4 ×10⁻³ /min

Q: Which K [3] does the source give for CC#CC(=O)NC here?
A: 0.3 ×10⁻³ /min

Q: Which K [2] does the source give for C=C(C)C(=O)Nc1ccccc1 here?
A: 0.2 ×10⁻³ /min

Q: Which K [1] does the source give for CN1CC=CS1(=O)=O here?
A: 0.4 ×10⁻³ /min

Q: Which K [2] does the source give for CNC(=O)C1=CCC1 here?
A: 0.6 ×10⁻³ /min

Q: With C/C=C(\C)S(=O)(=O)NC as the molecule, how does the K [2] read?
A: < 0.2 ×10⁻³ /min

Q: With N#Cc1ccccn1 as the molecule, how does the K [3] read?
A: 0.5 ×10⁻³ /min

Q: And the half-life [4]?
A: 1500 min

Q: With C=CC(=O)NC as the molecule, how does the K [3] read?
A: 0.7 ×10⁻³ /min

Q: What about the half-life [4] of the same molecule?
A: 1020 min

Q: For CC1CCCN1C#N (stereo unspecified), which K [3] is on record?
A: 0.6 ×10⁻³ /min

Q: Which results are given for CNC(=O)CBr?
A: K [1]: > 140 ×10⁻³ /min; half-life [4]: < 4.8 min

Q: With CNC(=O)CCl as the molecule, how does the K [1] read?
A: 3.6 ×10⁻³ /min

Q: And the half-life [4]?
A: 192 min

Q: Which K [2] does the source give for CNC(=O)C1=CCCC1 here?
A: < 0.2 ×10⁻³ /min

Q: With CN1CCC=CS1(=O)=O as the molecule, how does the K [1] read?
A: 0.2 ×10⁻³ /min

Q: With CNC(=O)/C=C/CN1CCOCC1 as the molecule, how does the half-life [4] read?
A: 1680 min

Q: Which K [3] does the source give for N#CN1CCCC1 [CYANO-PYRROLIDINE] here?
A: 5.3 ×10⁻³ /min

Q: And the half-life [4]?
A: 132 min

Q: For C=CC(=O)NCc1cccc(OC)c1, which K [1] is on record?
A: 0.4 ×10⁻³ /min

Q: For N#CN1CCCCC1, which K [3] is on record?
A: 0.8 ×10⁻³ /min

Q: With C=CC(=O)N1CCCCC1 as the molecule, how does the K [1] read?
A: 0.4 ×10⁻³ /min
